In ChEMBL document CHEMBL4052657, “Design, synthesis and biological evaluation of sulfonamide-substituted diphenylpyrimidine derivatives (Sul-DPPYs) as potent focal adhesion kinase (FAK) inhibitors with antitumor activity” (Bioorg Med Chem, 2017):
pIC50: −log10 of the molar value.

How the values were obtained:
PANC-1 [1] = experiment: Antiproliferative activity against human PANC1 cells after 72 hrs by CCK8 assay; conditions: PANC-1, 72 h
NCI-H1975 = experiment: Antiproliferative activity against gefitinib-resistant human NCI-H1975 cells harboring FAK after 72 hrs by CCK8 assay; format: functional, cell-based; conditions: NCI-H1975, 72 h
Summary of the method: (§1)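 Cells in RPMI-1640 with 10% FBS and 1% penicillin-streptomycin, 37 °C, 5% CO2. Seeded at 3,000 to 5,000 cells/well and grown one day, then exposed to compound for 72 h at 1.25 to 40 µmol/L, five replicates per concentration. CCK-8 read-out is absorbance at 450 nm. Dose-response curves used five concentrations. IC50 is the mean of at least three separate experiments.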

L02 = experiment: Antiproliferative activity against human LO2 cells after 72 hrs by CCK8 assay; conditions: L02, 72 h
BXPC-3 = experiment: Antiproliferative activity against human BxPC3 cells after 72 hrs by CCK8 assay; conditions: BXPC-3, 72 h
Ramos = experiment: Antiproliferative activity against human Ramos cells after 72 hrs by CCK8 assay; format: functional, cell-based; summary of the method: as §1
ASPC1 [2] = experiment: Antiproliferative activity against human AsPC1 cells after 72 hrs by CCK8 assay; conditions: ASPC1, 72 h
ASPC1 [3] = experiment: Induction of apoptosis in human AsPC1 cells assessed as early apoptotic cells at 10 uM after 72 hrs by Annexin-V-FITC/propidium iodide staining based flow cytometry relative to control; format: functional
Summary of the method: (§2)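 AsPC-1 cells at 2 to 5 ×10⁵ cells/well were treated for 72 h with DMSO solvent control or compound at 1, 5 or 10 µM in medium with 5% FBS. Cells were then […], stained with annexin V-FITC/propidium iodide and analysed by flow cytometry.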

ASPC1 [4] = experiment: Induction of apoptosis in human AsPC1 cells assessed as late apoptotic cells at 5 uM after 72 hrs by Annexin-V-FITC/propidium iodide staining based flow cytometry relative to control; format: functional; summary of the method: as §2
ASPC1 [5] = experiment: Induction of apoptosis in human AsPC1 cells assessed as early apoptotic cells at 1 uM after 72 hrs by Annexin-V-FITC/propidium iodide staining based flow cytometry relative to control; format: functional; summary of the method: as §2
ASPC1 [6] = experiment: Induction of apoptosis in human AsPC1 cells after 72 hrs by Annexin-V-FITC/propidium iodide staining based flow cytometry; format: functional, cell-based; summary of the method: as §2
PANC-1 [7] = experiment: Antiproliferative activity against human PANC1 cells assessed as cell viability at 8 uM after 72 hrs by CCK8 assay (reference value: 97.5%); format: functional; conditions: PANC-1, 72 h, read-out: Activity
ASPC1 [8] = experiment: Antiproliferative activity against human AsPC1 cells assessed as cell viability at 5 uM after 72 hrs by CCK8 assay (reference value: 96.9%); format: functional; conditions: ASPC1, 72 h, read-out: Activity
ASPC1 [9] = experiment: Antiproliferative activity against human AsPC1 cells assessed as cell viability at 10 uM after 24 hrs by CCK8 assay relative to control; format: functional; conditions: ASPC1, 24 h, read-out: Activity
ASPC1 [10] = experiment: Induction of apoptosis in human AsPC1 cells assessed as viable cells at 10 uM after 72 hrs by Annexin-V-FITC/propidium iodide staining based flow cytometry relative to control; format: functional; conditions: ASPC1, 72 h, read-out: Activity; summary of the method: as §2
ASPC1 [11] = experiment: Antiproliferative activity against human AsPC1 cells assessed as cell viability at 10 uM after 72 hrs by CCK8 assay (reference value: 96.9%); format: functional; conditions: ASPC1, 72 h, read-out: Activity
PANC-1 [12] = experiment: Antiproliferative activity against human PANC1 cells assessed as cell viability at 0.5 uM after 72 hrs by CCK8 assay (reference value: 97.5%); format: functional; conditions: PANC-1, 72 h, read-out: Activity
PANC-1 [13] = experiment: Antiproliferative activity against human PANC1 cells assessed as cell viability at 0.5 uM after 48 hrs by CCK8 assay (reference value: 99%); format: functional; conditions: PANC-1, 48 h, read-out: Activity
PANC-1 [14] = experiment: Antiproliferative activity against human PANC1 cells assessed as cell viability at 0.5 uM after 24 hrs by CCK8 assay relative to control; format: functional; conditions: PANC-1, 24 h, read-out: Activity
ASPC1 [15] = experiment: Antiproliferative activity against human AsPC1 cells assessed as cell viability at 1.25 uM after 72 hrs by CCK8 assay (reference value: 96.9%); format: functional; conditions: ASPC1, 72 h, read-out: Activity
ASPC1 [16] = experiment: Antiproliferative activity against human AsPC1 cells assessed as cell viability at 5 uM after 48 hrs by CCK8 assay (reference value: 98.6%); format: functional; conditions: ASPC1, 48 h, read-out: Activity
ASPC1 [17] = experiment: Induction of apoptosis in human AsPC1 cells assessed as necrotic cells at 5 uM after 72 hrs by Annexin-V-FITC/propidium iodide staining based flow cytometry relative to control; format: functional; summary of the method: as §2
PANC-1 [18] = experiment: Antiproliferative activity against human PANC1 cells assessed as cell viability at 8 uM after 24 hrs by CCK8 assay relative to control; format: functional; conditions: PANC-1, 24 h, read-out: Activity
ASPC1 [19] = experiment: Induction of apoptosis in human AsPC1 cells assessed as viable cells at 5 uM after 72 hrs by Annexin-V-FITC/propidium iodide staining based flow cytometry relative to control; format: functional; conditions: ASPC1, 72 h, read-out: Activity; summary of the method: as §2
ASPC1 [20] = experiment: Induction of apoptosis in human AsPC1 cells assessed as late apoptotic cells at 1 uM after 72 hrs by Annexin-V-FITC/propidium iodide staining based flow cytometry relative to control; format: functional; summary of the method: as §2
PANC-1 [21] = experiment: Antiproliferative activity against human PANC1 cells assessed as cell viability at 8 uM after 48 hrs by CCK8 assay (reference value: 99%); format: functional; conditions: PANC-1, 48 h, read-out: Activity
PANC-1 [22] = experiment: Antiproliferative activity against human PANC1 cells assessed as cell viability at 2 uM after 48 hrs by CCK8 assay (reference value: 99%); format: functional; conditions: PANC-1, 48 h, read-out: Activity
ASPC1 [23] = experiment: Antiproliferative activity against human AsPC1 cells assessed as cell viability at 10 uM after 48 hrs by CCK8 assay (reference value: 98.6%); format: functional; conditions: ASPC1, 48 h, read-out: Activity
ASPC1 [24] = experiment: Induction of apoptosis in human AsPC1 cells assessed as necrotic cells at 1 uM after 72 hrs by Annexin-V-FITC/propidium iodide staining based flow cytometry relative to control; format: functional; summary of the method: as §2
PANC-1 [25] = experiment: Antiproliferative activity against human PANC1 cells assessed as cell viability at 2 uM after 24 hrs by CCK8 assay relative to control; format: functional; conditions: PANC-1, 24 h, read-out: Activity
PANC-1 [26] = experiment: Antiproliferative activity against human PANC1 cells assessed as cell viability at 2 uM after 72 hrs by CCK8 assay (reference value: 97.5%); format: functional; conditions: PANC-1, 72 h, read-out: Activity
ASPC1 [27] = experiment: Induction of apoptosis in human AsPC1 cells assessed as late apoptotic cells at 10 uM after 72 hrs by Annexin-V-FITC/propidium iodide staining based flow cytometry relative to control; format: functional; summary of the method: as §2
ASPC1 [28] = experiment: Antiproliferative activity against human AsPC1 cells assessed as cell viability at 5 uM after 24 hrs by CCK8 assay relative to control; format: functional; conditions: ASPC1, 24 h, read-out: Activity
ASPC1 [29] = experiment: Antiproliferative activity against human AsPC1 cells assessed as cell viability at 1.25 uM after 24 hrs by CCK8 assay relative to control; format: functional; conditions: ASPC1, 24 h, read-out: Activity
ASPC1 [30] = experiment: Induction of apoptosis in human AsPC1 cells assessed as necrotic cells at 10 uM after 72 hrs by Annexin-V-FITC/propidium iodide staining based flow cytometry relative to control; format: functional; summary of the method: as §2
ASPC1 [31] = experiment: Antiproliferative activity against human AsPC1 cells assessed as cell viability at 1.25 uM after 48 hrs by CCK8 assay (reference value: 98.6%); format: functional; conditions: ASPC1, 48 h, read-out: Activity
ASPC1 [32] = experiment: Induction of apoptosis in human AsPC1 cells assessed as viable cells at 1 uM after 72 hrs by Annexin-V-FITC/propidium iodide staining based flow cytometry relative to control; format: functional; conditions: ASPC1, 72 h, read-out: Activity; summary of the method: as §2
ASPC1 [33] = experiment: Induction of apoptosis in human AsPC1 cells assessed as early apoptotic cells at 5 uM after 72 hrs by Annexin-V-FITC/propidium iodide staining based flow cytometry relative to control; format: functional; summary of the method: as §2

CNC(=O)c1ccccc1Nc1nc(Nc2ccc(NS(=O)(=O)c3ccc(OC)cc3)c(C)c2)ncc1Cl
pIC50 (PANC-1 [1]): 7.52
pIC50 (NCI-H1975): 5.31
pIC50 (L02): 5.54
pIC50 (BXPC-3): 4.97
pIC50 (Ramos): 5.34
pIC50 (ASPC1 [2]): 5.75

CNC(=O)c1ccccc1Nc1nc(Nc2ccc(Oc3ccc(NS(C)(=O)=O)cc3)cc2)ncc1Cl
pIC50 (PANC-1 [1]): 5.44
pIC50 (NCI-H1975): 5.20
pIC50 (L02): 4.78
pIC50 (BXPC-3): 4.85
pIC50 (Ramos): 4.70
pIC50 (ASPC1 [2]): 5.56

CNC(=O)c1ccccc1Nc1nc(Nc2ccc(NS(=O)(=O)c3ccc(C)cc3)c(OC)c2)ncc1Cl
pIC50 (PANC-1 [1]): < 4.40
pIC50 (NCI-H1975): 5.07
pIC50 (L02): < 4.40
pIC50 (BXPC-3): 4.65
pIC50 (Ramos): 4.92
pIC50 (ASPC1 [2]): 5.00

CNC(=O)c1ccccc1Nc1nc(Nc2ccc(NS(=O)(=O)c3ccc(F)cc3)cc2)ncc1Cl
Activity (ASPC1 [3]): 24.4%
Activity (ASPC1 [4]): 53.1%
Activity (ASPC1 [5]): 28.5%
Activity (ASPC1 [6]): Dose-dependent effect
pIC50 (PANC-1 [1]): 6.28
viability at 8 µM (PANC-1 [7]): 17.2%
viability at 5 µM (ASPC1 [8]): 49.1%
viability at 10 µM (ASPC1 [9]): 52%
viability at 10 µM (ASPC1 [10]): 12.1%
viability at 10 µM (ASPC1 [11]): 23.9%
viability at 0.5 µM (PANC-1 [12]): 45.9%
viability at 0.5 µM (PANC-1 [13]): 53.3%
viability at 0.5 µM (PANC-1 [14]): 71.6%
viability at 1.25 µM (ASPC1 [15]): 52%
viability at 5 µM (ASPC1 [16]): 76%
Activity (ASPC1 [17]): 1.1%
viability at 8 µM (PANC-1 [18]): 42.8%
viability at 5 µM (ASPC1 [19]): 24%
Activity (ASPC1 [20]): 27.3%
viability at 8 µM (PANC-1 [21]): 21.3%
pIC50 (NCI-H1975): 5.43
viability at 2 µM (PANC-1 [22]): 39.3%
viability at 10 µM (ASPC1 [23]): 47.1%
pIC50 (L02): 4.94
Activity (ASPC1 [24]): 0.6%
viability at 2 µM (PANC-1 [25]): 68.8%
viability at 2 µM (PANC-1 [26]): 36.2%
pIC50 (BXPC-3): 5.16
pIC50 (Ramos): 5.66
Activity (ASPC1 [27]): 62.9%
viability at 5 µM (ASPC1 [28]): 79.4%
viability at 1.25 µM (ASPC1 [29]): 90%
pIC50 (ASPC1 [2]): 5.41
Activity (ASPC1 [30]): 0.6%
viability at 1.25 µM (ASPC1 [31]): 79.4%
viability at 1 µM (ASPC1 [32]): 43.6%
Activity (ASPC1 [33]): 21.8%

Nc1ccn([C@@H]2O[C@H](CO)[C@@H](O)C2(F)F)c(=O)n1 [GEMCITABINE]
pIC50 (PANC-1 [1]): 4.52
pIC50 (NCI-H1975): < 5.00
pIC50 (L02): < 4.70
pIC50 (BXPC-3): 4.69
pIC50 (Ramos): < 5.00
pIC50 (ASPC1 [2]): 4.57

CNC(=O)c1ccccc1Nc1nc(Nc2ccc(NS(=O)(=O)c3ccc(C)cc3)c(C)c2)ncc1Cl
pIC50 (PANC-1 [1]): 5.52
pIC50 (NCI-H1975): 5.02
pIC50 (L02): 4.56
pIC50 (BXPC-3): 4.64
pIC50 (Ramos): 4.69
pIC50 (ASPC1 [2]): 5.63
